Type in all cases: functional
Assay [1] is filed under the species Mus musculus. In words: Peroral dose required to reduce by 50% the score of excitatory behavior induced by intrathecal injection of ferrous chloride in mice. The conditions noted are these: central, read-out: ID50 (the source's name). The essentials: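 Male Slc:ICR mice, 5 weeks old, 10 per dose. Compound given orally 30 min before intrathecal 5 μL of 50 mM FeCl2 in saline (between L6 and S1). Vehicle was water, or 0.5% gum arabic suspension. Behaviour scored 0–5 (biting to death) from 15 min to 1 h. ID50 from three or four doses, relative to vehicle score.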

In assay [2] the test system is Mus musculus. In words: Percentage increase of locomotor activity in mice at a dose of 1 mg/kg dihydrochloride (15 mice were used). Put shortly:
(§1)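 Male ICR mice, 5 weeks, 25–35 g, acclimated 90 min. (S)- or (R)-dihydrochloride given ip in 5% gum arabic. Methamphetamine 1 mg/kg ip in saline given 30 min later. Locomotor activity recorded afterwards and expressed relative to saline–methamphetamine controls; two-tailed Student's t-test.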

Assay [3] concerns Mus musculus. In words: Percentage increase of locomotor activity in mice at a dose of 10 mg/kg dihydrochloride (16 mice were used). The essentials: as §1
Assay [4] relates to Mus musculus. In words: Percentage increase of locomotor activity in mice at a dose of 3 mg/kg dihydrochloride (13 mice were used). Put shortly: as §1
The subject of assay [5] is Mus musculus. Put plainly: Locomotor activity was measured for 1 hour after administration of 1 mg/kg of dihydrchloride in mice (15 mice were used). Put shortly:
as §1

Assay [6] has as its system Mus musculus. In words: Locomotor activity was measured for 1 hour after administration of 10 mg/kg of dihydrchloride in mice (16 mice were used). The essentials:
as §1

For assay [7], the system named is Mus musculus. In words: Locomotor activity was measured for 1 hour after administration of 3 mg/kg of dihydrchloride in mice (13 mice were used). Put shortly:
as §1

For assay [8], the system named is Mus musculus. In words: Percentage increase of locomotor activity in mice at dose of 0.1 mg/kg dihydrochloride (10 mice were used). Put shortly: as §1
Assay [9] deals with Mus musculus. Put plainly: Percentage increase of locomotor activity in mice at dose of 0.3 mg/kg dihydrochloride (9 mice were used). Put shortly: as §1
Assay [10] concerns Mus musculus. Put plainly: Percentage increase of locomotor activity in mice at dose of 1 mg/kg apomorphine (11 mice were used). Put shortly:
(§2)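 Male ICR mice, 5 weeks. Dihydrochloride given ip 30 min before apomorphine 1 mg/kg sc, the hypermotility inducer used in place of methamphetamine. Spontaneous motor activity monitored afterwards; two-tailed Student's t-test.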

The subject of assay [11] is Mus musculus. In words: Percentage increase of locomotor activity in mice at dose of 1 mg/kg dihydrochloride (9 mice were used).
Assay [12] relates to Mus musculus. Put plainly: Locomotor activity was measured for 1 hour after administration of 0.1 mg/kg dihydrochloride in mice (10 mice were used). The essentials: as §1
Assay [13] has as its system Mus musculus. Put plainly: Locomotor activity was measured for 1 hour after administration of 0.3 mg/kg dihydrochloride in mice (9 mice were used). The essentials:
as §1

Assay [14] concerns Mus musculus. Put plainly: Locomotor activity was measured for 1 hour after administration of 1 mg/kg apomorphine in mice (11 mice were used). Put shortly:
as §2

The test system of assay [15] is Mus musculus. Put plainly: Locomotor activity was measured for 1 hour after administration of 1 mg/kg dihydrochloride in mice (9 mice were used). The essentials: as §1

Consider 2 compounds from ChEMBL document CHEMBL1129943, “5-aminocoumarans: dual inhibitors of lipid peroxidation and dopamine release with protective effects against central nervous system trauma and ischemia” (J Med Chem, 1997).

As for `Cc1c(C)c2c(c(C)c1N)C[C@](C)(CN1CCC(c3ccccc3)CC1)O2`, the ED50 in [1] was 11.6 mg/kg. For the same compound, the Increase worked out at 129% in [2], 67.7% in [3] and 169% in assay [4]. The Locomotor activity came out at 1472 in [5], 889 in assay [6] and 1852 in assay [7].

On to `Cc1c(C)c2c(c(C)c1N)C[C@@](C)(CN1CCC(c3ccccc3)CC1)O2`, for which, in [1], the ED50 came out at 10.8 mg/kg. For the same compound, the Increase in assay [8] was 113.2%; in [9] it was 54.4%; in [10] it was 124.5%; in assay [11], 35.1%. The Locomotor activity in assay [12] is on record as 2103; in assay [13] it was 1102; in assay [14], 841; in [15], 773.
